The list is not random: actives were taken first. Their share in the collection is about 3.8%.
Measles CPE: compounds protecting cells from measles virus cytopathic effect, primary screen, measles RdRp inhibitor project, single point, MLSMR library, absorbance. Measles virus-infected cells, CPE protection. protection (pct of control), % at 4 µM. hit rate 1.5% among 140,000. AID 841, 2007; in the data active means protection mostly above about 24%, no sharp cut-off; inactive means mostly below about 26%
BB579 growth dn: growth inhibitors of yeast BB579 in restrictive medium, primary screen, yeast lifespan-shortening project, S. cerevisiae; inhibition, % at 10 µM; OD615, 48 h; AID 804, 2007; hit rate 0.51% among 140,000;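 active means inhibition above a set limit, 3 SD over the mean compound inhibition, cut at about 44% in these data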
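Assay system – yeast BB579 (DeaD) · Dosing – single compound dose of 10 µM, 0.25% DMSO final · Detection – OD615 turbidity measurement · Buffer or medium – CSMM-D restrictive synthetic medium containing dextrose (glucose) · Benchmarks – positive control amphotericin B 10 µg/mL · Incubation – 48 h exposure, 30 °C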
RAM inhibit: inhibitors of the yeast RAM network, primary screen, dse1pr::URA3 reporter, 5-FOA selection. S. cerevisiae dse1pr::URA3 reporter, 5-FOA growth OD615, 2 d; analog-sensitive cbk1-as2 kinase mutant strain. inhibition, % at 50 µM. hit rate 1.8% among 190,000. AID 868, 2007;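 active means inhibition above a set limit, 3 SD over mean compound inhibition, cut at about 8.4% in these data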;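 further: 0% = DMSO-only wells with no growth and 100% = 10 µM 1-NA-PP1 full growth; inhibition rescues growth on 5-FOA so higher OD means more RAM inhibition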
Yeast lifespan up: compounds extending yeast replicative lifespan, primary screen, S. cerevisiae, OD615 | S. cerevisiae growth with nicotinamide; deaD strain in restrictive glucose medium | inhibition of the nicotinamide effect, % at 10 µM | hit rate 0.68% among 130,000 | AID 775, 2007;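 active means inhibition above a set limit, placed 3 SD over the median of all compounds, cut at about 26% in these data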;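 further: 0% = nicotinamide-treated wells and 100% = cells grown without nicotinamide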
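Material: Modified budding yeast, DeaD strain | Medium: Restrictive glucose medium | Probe or stimulus: 1.5 mM nicotinamide | Dosing: Single dose 10 µM compound, 0.25% DMSO | Times: 48 h at 30 °C | Technique: OD615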
The depositor's hits bear a star; . = no result shown.

SMILES	Measles CPE	BB579 growth dn	RAM inhibit	Yeast lifespan up
N#Cc1c(SCC(N)=O)nsc1SCc1ccccc1Cl	3	-35	0	-13
O=C(O)CCC(=O)Nc1cccc(-c2csc(-c3ccccc3)n2)c1	.	.	3	.
O=C1N(Cc2cccc(Cl)c2)C[C@@H]2C[C@@H](c3c[nH]c4ccccc34)N3CCC[C@@]123	.	.	-1	.
Oc1cc(-c2ccccc2)c2ccccc2c1	3	97*	-1	-8
N#Cc1c(N)n(CCOC(=O)c2cccc(Br)c2)c2nc3ccccc3nc12	4	-61	5	-17
CSc1nc2c(c(=O)n1-c1ccc(C)cc1)SCC2	8	-29	6	-12
COC(=O)c1ccc(C(=O)OC)c(NC(=O)COC(=O)c2ccc(OC)c(OC)c2OC)c1	15	-22	11*	11
COc1ccc(C(=O)NC2CCN(C(=S)Nc3ccc(C)c(C)c3)CC2)cc1	9	-32	4	5
[2H]c1c([2H])c([2H])c(C(=O)c2sc(N3CCCCCC3)nc2-c2ccccc2)c([2H])c1[2H]	22	-12	8.8*	4
O=C(/C(=N\Nc1ccccc1)Sc1nnnn1-c1ccccc1)c1ccccc1	11	-39	8	30*
On1c(-c2ccc(Cl)cc2)nc2ccccc21	.	.	2	.
CC(C)OC(=O)CSc1nc2c(c(C3CC=CCC3)c1C#N)CCC2 (stereo not drawn)	14	-23	11*	-8
COc1cccc(N=C2SC(CC(=O)Nc3ccccc3)C(=O)N2Cc2ccccn2)c1 (stereo not drawn)	.	.	1	.
COC(=O)c1sc(S(=O)(=O)Nc2ccc(C)cc2)c(C(=O)OC)c1C	8	-41	7	38*
Cc1ccc2nc3c(nc2c1)-c1ccccc1C3=O	10	59*	3	-9
COc1ccc(C2=NN(CN3C(=O)C(=O)c4ccccc43)C(c3ccc(OC)cc3)C2)cc1 (stereo not drawn)	6	-49	6	-4
Cc1cc(C)cc(CC(Cc2nc3ccccc3[nH]2)c2nc3ccccc3[nH]2)c1 (stereo not drawn)	37*	5	0	-6
Cc1cccc(/N=C/c2c(O)ccc3oc4c(c23)CCCC4)n1	10	-15	1	31*
O=C(NC(Cc1c[nH]c2ccccc12)C(=O)O)c1ccccc1 (stereo not drawn)	5	9	-1	-4
Nc1ccnc(Oc2ccc(F)cc2)c1	13	-18	1	7
COc1ccc(C2C(Oc3ccccc3C)C(=O)N2Cc2ccc(F)cc2)cc1OC (stereo not drawn)	9	-46	8.9*	4
O=c1oc2ccccc2cc1-c1ccc(O)cc1	3	1	-1	-5
CCCOc1ccc(Cn2c(=O)oc3ccc(C)cc32)cc1OC	11	-37	8.6*	.
CC(C)N1C/C(=C/c2ccsc2)C(=O)/C(=C/c2ccsc2)C1	2	-30	0	15
O=Cc1ccccc1OCCOc1ccc([N+](=O)[O-])cc1	.	.	0	.
SMILES	Measles CPE	BB579 growth dn	RAM inhibit	Yeast lifespan up
Cc1cc(C)n(C(=O)C(C)N2C(=O)c3ccccc3C2=O)n1 (stereo not drawn)	39*	-27	2	-5
Cc1cc(C)n(C(=O)CN2C(=O)c3ccccc3C2=O)n1	7	-48	4	-13
CN(C)S(=O)(=O)Oc1ccsc1C(=O)Nc1ccc(Cl)c(Cl)c1	7	-19	4	-7
CCCc1cc(=O)oc2cc(C)c(CN3CCCC3)c(O)c12	15	-21	0	35*
Cn1cc(Cl)c(C(=O)N/N=C/c2ccc(OS(=O)(=O)c3ccccc3)cc2)n1	13	-11	0	.
O=C1OC2(CCCCC2)OC(=O)C1=CNc1nc2ccccc2s1	5	-42	1	69*
CCCOc1ccccc1Cn1c(=O)oc2ccc(C)cc21	2	-26	1	-6
O=[N+]([O-])c1cc(S(=O)(=O)C(F)(F)F)ccc1Sc1nc2ccccc2[nH]1	5	-54	6	39*
CN(C)C(=O)Cn1c(SCC(=O)NCc2ccc3c(c2)OCO3)nc2ccccc21	21	-30	0	.

Assay outcomes deposited in PubChem BioAssay by several laboratories.
